Results on four compounds are retold here after ChEMBL document CHEMBL2412955, “Synthesis and antibacterial activities of N-substituted-glycinyl 1H-1,2,3-triazolyl oxazolidinones” (2013).

Values after ≈ are worked out from the molar mass of the structure shown.

Assay type in all cases: functional
The test system of experiment [1] is Streptococcus pneumoniae. As to the kind of experiment: Antibacterial activity against penicillin-resistant Streptococcus pneumoniae after 18 hrs by NCCLS agar dilution method. A digest of the protocol: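 Agar dilution was run on Mueller-Hinton agar supplemented with 5% sheep blood, with drug dilutions from 0.12 to 64 µg/ml. Test compounds were dissolved in 80% DMSO in water. Final inoculum was 10^7 CFU/ml, incubated at 35 °C for 18 h. MIC was the lowest concentration preventing visible growth.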
On the technique in general: In agar dilution the substance is mixed into plates at graded concentrations.

Experiment [2] has as its system Staphylococcus aureus. Briefly: Antibacterial activity against methicillin-susceptible Staphylococcus aureus after 18 hrs by NCCLS agar dilution method. A digest of the protocol: (§1)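 Clinical isolates were tested by agar dilution on Mueller-Hinton agar with drug dilutions from 0.12 to 64 µg/ml. Test compounds were dissolved in 80% DMSO in water. Final inoculum was 10^7 CFU/ml, incubated at 35 °C for 18 h. MIC was the lowest concentration inhibiting visible growth.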

The test system of experiment [3] is Enterococcus. Briefly: Antibacterial activity against vancomycin-resistant Enterococcus after 18 hrs by NCCLS agar dilution method. A digest of the protocol:
as §1

In experiment [4] the test system is Haemophilus influenzae. Briefly: Antibacterial activity against Haemophilus influenzae ATCC 49247 after 18 hrs by NCCLS agar dilution method. To be noted: ATCC 49247, 18 h. The essentials: (§2)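 NCCLS agar dilution on Mueller-Hinton agar with 5% sheep blood added to support growth. Drug dilutions 0.12–64 µg/ml. Test agents in 80% DMSO in water, linezolid in 40% water in ethanol. Final inoculum 10^7 CFU/ml, 18 h at 35 °C. MIC read as the lowest concentration with no visible growth.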

Experiment [5] has as its system Moraxella catarrhalis. Briefly: Antibacterial activity against Moraxella catarrhalis clinical isolate 1 after 18 hrs by NCCLS agar dilution method. The settings on record: clinical isolate 1, 18 h. The essentials:
as §2

For experiment [6], the system named is Staphylococcus aureus. As to the kind of experiment: Antibacterial activity against Staphylococcus aureus ATCC 25923 after 18 hrs by […] in presence of human plasma. To be noted: ATCC 25923, Plasma. The essentials:
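To gauge plasma protein binding and/or plasma instability, MIC was determined in Mueller-Hinton broth containing 50% human plasma. Linezolid served as a reference agent. Ratio compares this MIC with the MIC obtained without plasma.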

The test system of experiment [7] is Moraxella catarrhalis. As to the kind of experiment: Antibacterial activity against Moraxella catarrhalis clinical isolate 36 after 18 hrs by NCCLS agar dilution method. To be noted: clinical isolate 36, 18 h. A digest of the protocol:
as §2

The test system of experiment [8] is Moraxella catarrhalis. As to the kind of experiment: Antibacterial activity against Moraxella catarrhalis ATCC 8176 after 18 hrs by NCCLS agar dilution method. To be noted: ATCC 8176, 18 h. A digest of the protocol:
as §2

In experiment [9] the test system is Moraxella catarrhalis. Briefly: Antibacterial activity against Moraxella catarrhalis clinical isolate 138 after 18 hrs by NCCLS agar dilution method. The settings on record: clinical isolate 138, 18 h. A digest of the protocol:
as §2

The subject of experiment [10] is Staphylococcus. Briefly: Antibacterial activity against methicillin-susceptible coagulase-negative Staphylococcus after 18 hrs by NCCLS agar dilution method. A digest of the protocol: as §1
Experiment [11] has as its system Moraxella catarrhalis. Briefly: Antibacterial activity against Moraxella catarrhalis clinical isolate 125 after 18 hrs by NCCLS agar dilution method. To be noted: clinical isolate 125, 18 h. The essentials:
as §2

Experiment [12] has as its system Moraxella catarrhalis. Briefly: Antibacterial activity against Moraxella catarrhalis clinical isolate 112 after 18 hrs by NCCLS agar dilution method. To be noted: clinical isolate 112, 18 h. A digest of the protocol: as §2
Experiment [13] has as its system Staphylococcus. As to the kind of experiment: Antibacterial activity against methicillin-resistant coagulase-negative Staphylococcus after 18 hrs by NCCLS agar dilution method. A digest of the protocol: as §1
The subject of experiment [14] is Moraxella catarrhalis. As to the kind of experiment: Antibacterial activity against Moraxella catarrhalis clinical isolate 3447 after 18 hrs by NCCLS agar dilution method. The settings on record: clinical isolate 3447, 18 h. The essentials: as §2
Experiment [15] concerns Enterococcus. Briefly: Antibacterial activity against vancomycin-susceptible Enterococcus after 18 hrs by NCCLS agar dilution method. The essentials:
as §1

The test system of experiment [16] is Moraxella catarrhalis. Briefly: Antibacterial activity against Moraxella catarrhalis clinical isolate 255 after 18 hrs by NCCLS agar dilution method. The settings on record: clinical isolate 255, 18 h. A digest of the protocol: as §2
For experiment [17], the system named is Moraxella catarrhalis. As to the kind of experiment: Antibacterial activity against Moraxella catarrhalis clinical isolate 2824 after 18 hrs by NCCLS agar dilution method. The settings on record: clinical isolate 2824, 18 h. A digest of the protocol: as §2
The subject of experiment [18] is Escherichia coli. As to the kind of experiment: Antibacterial activity against Escherichia coli ATCC 25922 after 18 hrs by NCCLS agar dilution method. The settings on record: ATCC 25922, 18 h. The essentials: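 Agar dilution per NCCLS on Mueller-Hinton agar, drug dilutions 0.12–64 µg/ml. Linezolid dissolved in 40% water in ethanol, vancomycin in water, test agents in 80% DMSO in water. Inoculum 10^7 CFU/ml (final), incubated 35 °C for 18 h. MIC is the lowest concentration preventing visible growth.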

The subject of experiment [19] is Staphylococcus aureus. Briefly: Antibacterial activity against Staphylococcus aureus ATCC 25923 after 18 hrs by NCCLS agar dilution method. The settings on record: ATCC 25923, 18 h. A digest of the protocol:
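Plain Mueller-Hinton agar, agar dilution per NCCLS, concentrations 0.12–64 µg/ml. Test agents in 80% DMSO in water, linezolid in 40% water in ethanol, vancomycin in water. Final inoculum 10^7 CFU/ml, 35 °C for 18 h. MIC = lowest concentration inhibiting visible growth.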

The test system of experiment [20] is Staphylococcus aureus. As to the kind of experiment: Antibacterial activity against methicillin-resistant Staphylococcus aureus after 18 hrs by NCCLS agar dilution method. The essentials:
as §1

With `Cc1cn(C[C@H]2CN(c3ccc(N4CCN(C(=O)CNC(=O)c5ccco5)CC4)c(F)c3)C(=O)O2)nn1`, the MIC in experiment [1] was 0.5 µg/mL (≈ 0.977 µM); in [2], 2 µg/mL (≈ 3.91 µM); in experiment [3], 2 µg/mL (≈ 3.91 µM); in [4] it was 4 µg/mL (≈ 7.82 µM); in [5], greater than 8 µg/mL; in experiment [6], 4 µg/mL. For the same compound, the MIC is greater than 8 µg/mL in [7]; 8 µg/mL (≈ 15.6 µM) in [8]; greater than 8 µg/mL in experiment [9]; 2 µg/mL (≈ 3.91 µM) in experiment [10]; greater than 8 µg/mL in [11]; greater than 8 µg/mL in [12]. Moreover, the MIC is 2 µg/mL (≈ 3.91 µM) in experiment [13]; greater than 8 µg/mL in experiment [14]; 2 µg/mL (≈ 3.91 µM) in experiment [15]; greater than 8 µg/mL in [16]; greater than 8 µg/mL in [17]; greater than 64 µg/mL in experiment [18]. In addition, the MIC in experiment [19] and in experiment [20] was 2 µg/mL (≈ 3.91 µM) each time.

With `Cc1cn(C[C@H]2CN(c3ccc(N4CCN(C(=O)CNC(=O)c5cccnc5)CC4)c(F)c3)C(=O)O2)nn1`, the MIC in experiment [1] is 0.25 µg/mL (≈ 0.478 µM); in experiment [2] it was 1 µg/mL (≈ 1.91 µM); in [3], 1 µg/mL (≈ 1.91 µM); in experiment [4], 8 µg/mL (≈ 15.3 µM); in experiment [5] it was greater than 4 µg/mL; in experiment [6], 4 µg/mL. The MIC in [7] is greater than 4 µg/mL; in experiment [8], 8 µg/mL (≈ 15.3 µM); in [9], 4 µg/mL (≈ 7.65 µM); in experiment [10], 1 µg/mL (≈ 1.91 µM); in [11] it was 4 µg/mL (≈ 7.65 µM); in [12] it was 4 µg/mL (≈ 7.65 µM). In addition, the MIC in experiment [13] is 1 µg/mL (≈ 1.91 µM); in experiment [14], 8 µg/mL (≈ 15.3 µM); in [15] it was 1 µg/mL (≈ 1.91 µM); in [16], 4 µg/mL (≈ 7.65 µM); in experiment [17], 8 µg/mL (≈ 15.3 µM); in experiment [18] it was greater than 64 µg/mL. For the same compound, the MIC was found to be 2 µg/mL (≈ 3.83 µM) in experiment [19] and 1 µg/mL (≈ 1.91 µM) in experiment [20].

As for `O=C(NCC(=O)N1CCN(c2ccc(N3C[C@H](Cn4ccnn4)OC3=O)cc2F)CC1)c1cccs1`, the MIC turned out to be 0.5 µg/mL (≈ 0.974 µM) in experiment [1]; 0.5 µg/mL (≈ 0.974 µM) in [2]; 1 µg/mL (≈ 1.95 µM) in experiment [3]; 16 µg/mL (≈ 31.2 µM) in [4]; 8 µg/mL (≈ 15.6 µM) in [5]; 8 µg/mL in [6]. Further, the MIC in experiment [7] came out at 8 µg/mL (≈ 15.6 µM); in experiment [8], 8 µg/mL (≈ 15.6 µM); in experiment [9] it was 8 µg/mL (≈ 15.6 µM); in experiment [10], 0.5 µg/mL (≈ 0.974 µM); in experiment [11], 8 µg/mL (≈ 15.6 µM); in [12], 8 µg/mL (≈ 15.6 µM). Also, the MIC in experiment [13] was 0.5 µg/mL (≈ 0.974 µM); in [14] it was 8 µg/mL (≈ 15.6 µM); in [15] it was 1 µg/mL (≈ 1.95 µM); in experiment [16] it was 8 µg/mL (≈ 15.6 µM); in experiment [17] it was 8 µg/mL (≈ 15.6 µM); in experiment [18] it was greater than 64 µg/mL. The values for the MIC in [19] and in [20] were 1 µg/mL (≈ 1.95 µM) and 0.5 µg/mL (≈ 0.974 µM), respectively.

In the case of `CC(=O)NC[C@H]1CN(c2ccc(N3CCOCC3)c(F)c2)C(=O)O1` [LINEZOLID], the MIC in experiment [2] worked out at 0.5 µg/mL (≈ 1.48 µM); in [3] it was 0.5 µg/mL (≈ 1.48 µM); in experiment [4], 8 µg/mL (≈ 23.7 µM); in experiment [5], 8 µg/mL (≈ 23.7 µM); in [7], 8 µg/mL (≈ 23.7 µM); in experiment [8], 8 µg/mL (≈ 23.7 µM). Further, the MIC in [9] was found to be 8 µg/mL (≈ 23.7 µM); in experiment [10], 0.5 µg/mL (≈ 1.48 µM); in [11], 8 µg/mL (≈ 23.7 µM); in [12], 8 µg/mL (≈ 23.7 µM); in experiment [13], 0.5 µg/mL (≈ 1.48 µM); in experiment [14] it was 8 µg/mL (≈ 23.7 µM). For the same compound, the MIC is 0.5 µg/mL (≈ 1.48 µM) in experiment [15]; 8 µg/mL (≈ 23.7 µM) in [16]; 8 µg/mL (≈ 23.7 µM) in experiment [17]; greater than 64 µg/mL in experiment [18]; 0.5 µg/mL (≈ 1.48 µM) in experiment [20].
